Active and inactive are the calls of the source. The rule behind the calls is not given here.

Test [1] deals with Serine/threonine-protein kinase 32C (Homo sapiens) (UniProt Q86UX6). Description: Inhibition of wild-type human partial length YANK3 (M68 to G486 residues) expressed in bacterial expression system at 1 uM by Kinomescan method. Summed up: (§1)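 Single-concentration screen at 1 μM on the KINOMEscan panel (98 kinases), run by the platform provider. Results are given as percent of control: % Ctrl = [(test signal − positive control signal)/(negative control signal − positive control signal)] × 100. DMSO serves as negative control (100% Ctrl) and a control compound as positive control (0% Ctrl). Lower values mean stronger binding hits.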

In test [2] the test system is Mast/stem cell growth factor receptor Kit (Homo sapiens), P10721 [V559D,T670I]. Briefly: Inhibition of human partial length KIT V559D/T670I double mutant (Y545 to D952 residues) expressed in bacterial expression system at 1 uM by Kinomescan method. Summed up: (§2)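 KINOMEscan competition binding panel (98 kinases) run by the provider, compound screened once at 1 μM. Read-out is percent of control: [(test signal − positive control signal)/(negative control signal − positive control signal)] × 100. DMSO negative control sets 100% Ctrl and a control compound sets 0% Ctrl; lower values mean stronger hits.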
Sequence of Mast/stem cell growth factor receptor Kit (Homo sapiens), P10721 [V559D,T670I] (P10721 whole entry V559D/T670I, the tested form may be a part): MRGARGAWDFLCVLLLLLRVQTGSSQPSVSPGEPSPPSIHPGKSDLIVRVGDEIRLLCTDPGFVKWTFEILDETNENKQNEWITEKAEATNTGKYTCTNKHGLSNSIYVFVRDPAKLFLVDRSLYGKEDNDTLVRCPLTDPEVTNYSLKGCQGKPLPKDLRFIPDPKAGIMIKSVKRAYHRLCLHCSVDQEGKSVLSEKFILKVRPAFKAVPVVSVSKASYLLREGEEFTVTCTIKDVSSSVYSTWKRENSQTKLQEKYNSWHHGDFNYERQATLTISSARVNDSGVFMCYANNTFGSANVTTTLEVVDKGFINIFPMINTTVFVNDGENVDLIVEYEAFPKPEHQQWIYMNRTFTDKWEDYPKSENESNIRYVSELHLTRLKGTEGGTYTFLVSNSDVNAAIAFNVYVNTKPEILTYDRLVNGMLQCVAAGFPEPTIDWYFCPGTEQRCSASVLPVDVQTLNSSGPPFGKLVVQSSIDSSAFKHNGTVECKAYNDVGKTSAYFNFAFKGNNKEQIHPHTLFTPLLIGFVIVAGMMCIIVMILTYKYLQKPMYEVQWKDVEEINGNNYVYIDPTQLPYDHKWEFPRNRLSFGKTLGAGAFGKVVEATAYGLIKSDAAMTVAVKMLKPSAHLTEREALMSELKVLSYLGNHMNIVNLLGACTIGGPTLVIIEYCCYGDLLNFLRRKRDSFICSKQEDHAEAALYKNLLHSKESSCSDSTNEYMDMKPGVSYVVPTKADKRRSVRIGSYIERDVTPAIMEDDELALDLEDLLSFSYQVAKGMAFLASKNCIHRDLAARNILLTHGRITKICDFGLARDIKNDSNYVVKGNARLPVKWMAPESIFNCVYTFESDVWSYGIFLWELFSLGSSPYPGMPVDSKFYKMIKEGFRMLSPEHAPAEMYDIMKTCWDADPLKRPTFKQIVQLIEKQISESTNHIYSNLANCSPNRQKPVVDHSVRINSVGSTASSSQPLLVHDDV

Test [3] addresses Serine/threonine-protein kinase pim-3 (Homo sapiens) (UniProt Q86V86). Description: Inhibition of wild-type human partial length PIM3 (G16 to A317 residues) expressed in bacterial expression system at 1 uM by Kinomescan method. The essentials: (§3)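 Binding-competition screen on the KINOMEscan platform, run by the provider, with the test compound at 1 μM. Readout is percent of control: (test signal − positive control signal)/(negative control signal − positive control signal) × 100. The DMSO negative control is set as 100% Ctrl and a control compound as 0% Ctrl. Lower values mean stronger hits.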

Test [4] has as its target Mitogen-activated protein kinase 11 (Homo sapiens) (UniProt Q15759). Briefly: Inhibition of wild-type human full length p38-beta (M1 to Q364 residues) expressed in bacterial expression system at 1 uM by Kinomescan method. The essentials: (§4)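 KINOMEscan competition binding screen at 1 μM compound. Results reported as % of control = (test − positive control)/(DMSO negative control − positive control) × 100, where lower values mean stronger hits.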

Test [5] deals with Platelet-derived growth factor receptor alpha (Homo sapiens) (UniProt P16234). Description: Inhibition of wild-type human partial length PDGFRA (V575 to D1002 residues) expressed in mammalian expression system at 1 uM by Kinomescan method. The essentials:
as §3

For test [6], the target named is Mast/stem cell growth factor receptor Kit (Homo sapiens) (UniProt P10721). Briefly: Inhibition of wild-type human partial length KIT (I571 to D952 residues) expressed in bacterial expression system at 1 uM by Kinomescan method. The essentials:
as §2

For test [7], the target named is MAP kinase-interacting serine/threonine-protein kinase 1 (Homo sapiens) (UniProt Q9BUB5). Briefly: Inhibition of wild-type human full length MKNK1 (M1 to L424 residues) expressed in mammalian expression system at 1 uM by Kinomescan method. Summed up: as §4
Test [8] addresses TGF-beta receptor type-1 (Homo sapiens) (UniProt P36897). Briefly: Inhibition of wild-type human partial length TGFBR1 (D179 to M503 residues) expressed in bacterial expression system at 1 uM by Kinomescan method. Summed up: as §1
In test [9] the target is Fibroblast growth factor receptor 2 (Homo sapiens) (UniProt P21802). Briefly: Inhibition of wild-type human partial length FGFR2 (D457 to E769 residues) expressed in bacterial expression system at 1 uM by Kinomescan method. Summed up: as §3
Test [10] concerns the target Receptor tyrosine-protein kinase erbB-4 (Homo sapiens) (UniProt Q15303). Description: Inhibition of wild-type human partial length ERBB4 (L690 to K994 residues) expressed in bacterial expression system at 1 uM by Kinomescan method. Summed up: as §3
Test [11] addresses Cyclin-dependent kinase 7 (Homo sapiens) (UniProt P50613). Description: Inhibition of wild-type human full length CDK7 (M1 to L344 residues) expressed in mammalian expression system at 1 uM by Kinomescan method. Summed up: as §4
Another test has as its system Mus musculus. Description: Antiinflammatory activity in LPS-induced C57BL/6 mouse model of acute lung injury assessed as reduction in airspace inflammation at 5 to 10 mg/kg, iv pretreated for 15 mins followed by LPS stimulation and measured after 6 hrs by H and E staining-based microscopic analysis. The format is functional, organism-based. The essentials:
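Male C57BL/6 mice (18−22 g; n=8 per group). Compound in 0.1% CMC-Na given by tail vein injection 15 min before intraperitoneal LPS (20 mg/kg); controls received saline. Mice were sacrificed 6 h after LPS, and serum and lung tissue were collected.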

Test [12] deals with MAP kinase-activated protein kinase 2 (Homo sapiens) (UniProt P49137). Briefly: Inhibition of wild-type human partial length MAPKAPK2 (V48 to D345 residues) expressed in bacterial expression system at 1 uM by Kinomescan method. Summed up: as §3
In test [13] the test system is Tyrosine-protein kinase ABL1 (Homo sapiens), P00519 [E255K]. Briefly: Inhibition of human phosphorylated ABL1 E255K mutant (S229 to K512 residues) expressed in mammalian expression system at 1 uM by Kinomescan method. Summed up:
as §4

For test [14], the target named is Cyclin-dependent kinase 2 (Homo sapiens) (UniProt P24941). Briefly: Inhibition of wild-type human full length CDK2 (M1 to L298 residues) expressed in bacterial expression system at 1 uM by Kinomescan method. Summed up: as §4
Test [15] deals with Cyclin-dependent kinase 9 (Homo sapiens) (UniProt P50750). Description: Inhibition of wild-type human full length CDK9 (M1 to F372 residues) expressed in bacterial expression system at 1 uM by Kinomescan method. The essentials: as §4
Test [16] concerns the target Tyrosine-protein kinase JAK3 (Homo sapiens) (UniProt P52333). Description: Inhibition of wild-type human partial length JAK3 JH1 catalytic domain (I781 to S1124 residues) expressed in mammalian expression system at 1 uM by Kinomescan method. Summed up: as §3
Test [17] has as its target High affinity nerve growth factor receptor (Homo sapiens) (UniProt P04629). Description: Inhibition of wild-type human partial length TRKA (G475 to G790 residues) expressed in mammalian expression system at 1 uM by Kinomescan method. The essentials:
as §1

The target in test [18] is Epidermal growth factor receptor (Homo sapiens) (UniProt P00533). Description: Inhibition of wild-type human partial length EGFR (R669 to V1011 residues) expressed in bacterial expression system at 1 uM by Kinomescan method. Summed up:
as §2

In test [19] the target is Serine/threonine-protein kinase ULK2 (Homo sapiens) (UniProt Q8IYT8). Description: Inhibition of wild-type human partial length ULK2 (M1 to S301 residues) expressed in mammalian expression system at 1 uM by Kinomescan method. The essentials: as §1
Test [20] deals with Tyrosine-protein kinase JAK2 (Homo sapiens) (UniProt O60674). Description: Inhibition of wild-type human partial length JAK2 JH1 catalytic domain (A829 to G1132 residues) expressed in mammalian expression system at 1 uM by Kinomescan method. The essentials: as §3
Test [21] concerns the target Glycogen synthase kinase-3 beta (Homo sapiens) (UniProt P49841). Briefly: Inhibition of wild-type human full length GSK3B (M1 to T433 residues) expressed in mammalian expression system at 1 uM by Kinomescan method. The essentials:
as §4

Test [22] deals with Insulin receptor (Homo sapiens) (UniProt P06213). Description: Inhibition of wild-type human partial length INSR (P997 to E1318 residues) expressed in mammalian expression system at 1 uM by Kinomescan method. The essentials:
as §3

Sequence of TGF-beta receptor type-1 (Homo sapiens) (P36897 whole entry, the tested form may be a part): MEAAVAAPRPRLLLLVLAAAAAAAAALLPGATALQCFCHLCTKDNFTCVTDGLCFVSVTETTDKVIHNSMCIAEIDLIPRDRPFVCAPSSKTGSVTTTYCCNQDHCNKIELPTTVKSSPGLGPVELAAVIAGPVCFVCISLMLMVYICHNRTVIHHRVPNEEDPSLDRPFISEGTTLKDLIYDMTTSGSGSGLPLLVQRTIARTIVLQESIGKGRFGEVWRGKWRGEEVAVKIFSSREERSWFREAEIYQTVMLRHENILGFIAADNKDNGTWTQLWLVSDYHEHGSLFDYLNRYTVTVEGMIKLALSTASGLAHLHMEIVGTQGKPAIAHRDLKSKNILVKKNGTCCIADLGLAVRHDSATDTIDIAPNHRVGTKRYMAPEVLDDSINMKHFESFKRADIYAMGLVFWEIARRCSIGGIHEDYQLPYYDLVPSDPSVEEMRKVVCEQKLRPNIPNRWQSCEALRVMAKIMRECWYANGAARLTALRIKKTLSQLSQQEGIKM
Sequence of Mast/stem cell growth factor receptor Kit (Homo sapiens) (P10721 whole entry, the tested form may be a part): as the sequence (P10721 whole entry V559D/T670I, the tested form may be a part) above, with D559V, I670T counted along it
Sequence of Receptor tyrosine-protein kinase erbB-4 (Homo sapiens) (Q15303 whole entry, the tested form may be a part): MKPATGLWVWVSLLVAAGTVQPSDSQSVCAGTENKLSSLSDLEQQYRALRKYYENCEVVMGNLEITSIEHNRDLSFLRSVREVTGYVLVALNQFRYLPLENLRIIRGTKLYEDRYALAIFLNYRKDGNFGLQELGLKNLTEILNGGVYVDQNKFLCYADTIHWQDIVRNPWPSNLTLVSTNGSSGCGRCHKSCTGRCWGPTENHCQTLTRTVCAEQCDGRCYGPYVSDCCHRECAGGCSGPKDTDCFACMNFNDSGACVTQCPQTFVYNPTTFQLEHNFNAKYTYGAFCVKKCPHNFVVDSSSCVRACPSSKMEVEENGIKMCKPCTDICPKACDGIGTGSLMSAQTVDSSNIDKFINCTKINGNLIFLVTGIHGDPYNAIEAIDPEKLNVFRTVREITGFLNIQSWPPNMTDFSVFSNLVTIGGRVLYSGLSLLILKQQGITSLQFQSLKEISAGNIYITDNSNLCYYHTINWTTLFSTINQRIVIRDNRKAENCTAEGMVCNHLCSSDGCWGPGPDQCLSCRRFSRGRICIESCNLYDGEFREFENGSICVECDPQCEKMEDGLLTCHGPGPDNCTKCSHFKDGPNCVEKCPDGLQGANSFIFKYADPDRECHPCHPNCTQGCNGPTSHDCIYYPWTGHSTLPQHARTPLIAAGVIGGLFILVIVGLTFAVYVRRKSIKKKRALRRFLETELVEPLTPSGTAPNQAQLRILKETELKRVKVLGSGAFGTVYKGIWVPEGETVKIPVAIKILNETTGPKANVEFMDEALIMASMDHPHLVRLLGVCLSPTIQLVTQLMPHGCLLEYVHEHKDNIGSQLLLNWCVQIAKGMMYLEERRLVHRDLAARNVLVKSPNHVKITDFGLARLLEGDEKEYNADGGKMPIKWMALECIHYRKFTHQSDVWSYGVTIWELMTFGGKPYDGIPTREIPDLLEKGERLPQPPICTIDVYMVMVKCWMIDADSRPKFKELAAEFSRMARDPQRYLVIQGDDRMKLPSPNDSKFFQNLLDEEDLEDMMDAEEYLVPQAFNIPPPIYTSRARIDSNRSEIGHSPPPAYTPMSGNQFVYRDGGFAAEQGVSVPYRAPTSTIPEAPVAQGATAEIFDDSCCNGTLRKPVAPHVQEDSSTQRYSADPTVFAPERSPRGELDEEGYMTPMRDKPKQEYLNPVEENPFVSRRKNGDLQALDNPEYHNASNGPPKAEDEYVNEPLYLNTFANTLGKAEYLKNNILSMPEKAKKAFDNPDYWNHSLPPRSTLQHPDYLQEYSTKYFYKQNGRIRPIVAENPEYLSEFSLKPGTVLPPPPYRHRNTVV
Sequence of Cyclin-dependent kinase 7 (Homo sapiens) (P50613 whole entry, the tested form may be a part): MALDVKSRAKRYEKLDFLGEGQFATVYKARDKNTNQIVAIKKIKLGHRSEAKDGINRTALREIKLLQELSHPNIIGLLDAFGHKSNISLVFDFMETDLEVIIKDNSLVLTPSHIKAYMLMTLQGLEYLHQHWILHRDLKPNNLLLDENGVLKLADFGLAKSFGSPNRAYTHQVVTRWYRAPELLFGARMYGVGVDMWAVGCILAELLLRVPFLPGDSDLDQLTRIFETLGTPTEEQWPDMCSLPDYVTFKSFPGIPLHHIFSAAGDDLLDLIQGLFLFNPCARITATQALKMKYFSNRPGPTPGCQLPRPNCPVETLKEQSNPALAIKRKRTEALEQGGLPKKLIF
Sequence of Epidermal growth factor receptor (Homo sapiens) (P00533 whole entry, the tested form may be a part): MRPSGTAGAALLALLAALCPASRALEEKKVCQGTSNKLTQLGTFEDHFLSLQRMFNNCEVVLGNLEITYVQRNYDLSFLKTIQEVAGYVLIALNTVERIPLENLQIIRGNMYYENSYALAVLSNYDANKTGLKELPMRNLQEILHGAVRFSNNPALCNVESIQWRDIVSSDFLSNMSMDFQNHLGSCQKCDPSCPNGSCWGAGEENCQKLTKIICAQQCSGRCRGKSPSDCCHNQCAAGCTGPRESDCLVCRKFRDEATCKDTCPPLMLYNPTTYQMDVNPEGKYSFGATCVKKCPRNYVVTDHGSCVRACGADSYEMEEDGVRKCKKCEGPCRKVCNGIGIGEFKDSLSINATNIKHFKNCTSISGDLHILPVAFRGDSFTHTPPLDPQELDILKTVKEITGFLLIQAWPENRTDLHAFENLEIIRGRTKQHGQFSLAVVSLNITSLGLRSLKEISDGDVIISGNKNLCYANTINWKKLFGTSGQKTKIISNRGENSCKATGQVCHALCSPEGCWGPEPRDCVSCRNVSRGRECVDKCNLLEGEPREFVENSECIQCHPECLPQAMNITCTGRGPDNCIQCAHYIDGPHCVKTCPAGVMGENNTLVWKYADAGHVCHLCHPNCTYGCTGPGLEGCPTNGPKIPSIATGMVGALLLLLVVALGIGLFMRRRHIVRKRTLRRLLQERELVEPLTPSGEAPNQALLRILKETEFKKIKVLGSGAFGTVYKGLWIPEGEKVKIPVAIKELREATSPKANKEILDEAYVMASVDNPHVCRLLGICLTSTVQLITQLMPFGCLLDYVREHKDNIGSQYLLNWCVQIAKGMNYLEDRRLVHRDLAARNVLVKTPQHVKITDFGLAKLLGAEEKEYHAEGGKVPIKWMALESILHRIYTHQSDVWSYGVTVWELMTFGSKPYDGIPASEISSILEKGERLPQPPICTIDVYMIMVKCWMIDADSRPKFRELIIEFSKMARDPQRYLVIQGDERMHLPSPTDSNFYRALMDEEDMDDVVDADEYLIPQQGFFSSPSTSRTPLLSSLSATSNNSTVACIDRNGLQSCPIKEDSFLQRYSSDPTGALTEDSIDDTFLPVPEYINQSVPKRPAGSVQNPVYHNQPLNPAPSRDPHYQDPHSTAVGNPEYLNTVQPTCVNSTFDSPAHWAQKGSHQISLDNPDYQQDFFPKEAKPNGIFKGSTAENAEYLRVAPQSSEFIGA
Sequence of Glycogen synthase kinase-3 beta (Homo sapiens) (P49841 whole entry, looked up, the tested form may be a part): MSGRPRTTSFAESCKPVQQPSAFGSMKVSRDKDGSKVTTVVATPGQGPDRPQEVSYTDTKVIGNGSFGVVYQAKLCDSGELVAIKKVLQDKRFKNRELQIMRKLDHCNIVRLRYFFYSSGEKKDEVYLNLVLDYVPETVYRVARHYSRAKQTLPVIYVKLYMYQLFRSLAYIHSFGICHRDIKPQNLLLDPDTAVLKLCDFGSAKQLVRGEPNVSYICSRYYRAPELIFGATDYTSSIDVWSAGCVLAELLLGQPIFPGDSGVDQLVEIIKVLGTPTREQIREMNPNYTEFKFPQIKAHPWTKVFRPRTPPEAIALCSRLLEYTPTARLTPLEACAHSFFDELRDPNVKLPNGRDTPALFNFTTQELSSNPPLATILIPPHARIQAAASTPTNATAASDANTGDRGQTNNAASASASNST

With `O=C(Nc1ccc2[nH]nc(-c3ccc4[nH]ccc4c3)c2c1)c1c(Cl)cccc1Cl`, the inhibition result in test [1], in test [2], in [3], in [4], in test [5] and in test [6] was “inactive” throughout. Moreover, the inhibition entry in [7], in [8], in test [9], in [10], in test [11] and in [12] was “inactive” throughout. The inhibition entry in [13], in test [14], in test [15], in test [16], in test [17] and in test [18] was “inactive” each time. Further, the inhibition entry in test [19], in test [20], in test [21] and in test [22] was “inactive” in each case. Further, the outcome in the test with Mus musculus was Active.
